≈ marks a conversion by molar mass, not a printed value.
Tests used:
[1] = system: Staphylococcus aureus; experiment: Antibacterial activity against Staphylococcus aureus RN4220 assessed as reduction in bacterial cell growth incubated for 24 hrs by ELISA; format: functional; conditions: RN4220, 24 h
Summary of the method: (§1)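 MICs determined by serial dilution in 96-well microtiter plates. The strain panel included Gram-positive S. aureus strains and multidrug-resistant clinical isolates. Gatifloxacin, moxifloxacin, norfloxacin and oxacillin served as antibacterial positive controls.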

[2] = system: Staphylococcus aureus; experiment: Antibacterial activity against Staphylococcus aureus KCTC209 assessed as reduction in bacterial cell growth incubated for 24 hrs by ELISA; format: functional; conditions: KCTC209, 24 h; summary of the method: as §1
[3] = system: Staphylococcus aureus; experiment: Antibacterial activity against Staphylococcus aureus KCTC503 assessed as reduction in bacterial cell growth incubated for 24 hrs by ELISA; format: functional; conditions: KCTC503, 24 h; summary of the method: as §1
[4] = system: Streptococcus mutans; experiment: Antibacterial activity against Streptococcus mutans KCTC3289 assessed as reduction in bacterial cell growth incubated for 24 hrs by ELISA; format: functional; conditions: KCTC3289, 24 h
Summary of the method: (§2)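 MIC determined by serial dilution in 96-well microtiter plates. Strains used were E. coli 1924 and P. aeruginosa 2742 (Gram-negative), S. mutans 3289 (Gram-positive) and the fungus C. albicans 7535. Gatifloxacin, moxifloxacin, norfloxacin and oxacillin served as antibacterial reference agents, and fluconazole as the antifungal reference.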

[5] = system: Escherichia coli; experiment: Antibacterial activity against Escherichia coli 1924 assessed as reduction in bacterial cell growth incubated for 24 hrs by ELISA; format: functional; conditions: Escherichia coli, 1924, 24 h; summary of the method: as §2
[6] = system: Pseudomonas aeruginosa; experiment: Antibacterial activity against Pseudomonas aeruginosa 2742 assessed as reduction in bacterial cell growth incubated for 24 hrs by ELISA; format: functional; conditions: Pseudomonas aeruginosa, 2742, 24 h; summary of the method: as §2
[7] = system: Staphylococcus aureus; experiment: Antibacterial activity against Methicillin-resistant Staphylococcus aureus CCARM 3167 assessed as reduction in bacterial cell growth incubated for 24 hrs by ELISA; format: functional; conditions: CCARM 3167, 24 h; summary of the method: as §1
[8] = system: Staphylococcus aureus; experiment: Antibacterial activity against Methicillin-resistant Staphylococcus aureus CCARM 3506 assessed as reduction in bacterial cell growth incubated for 24 hrs by ELISA; format: functional; conditions: CCARM 3506, 24 h; summary of the method: as §1
[9] = system: Staphylococcus aureus; experiment: Antibacterial activity against Quinolone-resistant Staphylococcus aureus CCARM 3505 assessed as reduction in bacterial cell growth incubated for 24 hrs by ELISA; format: functional; conditions: CCARM 3505, 24 h; summary of the method: as §1
[10] = system: Staphylococcus aureus; experiment: Antibacterial activity against Quinolone-resistant Staphylococcus aureus CCARM 3519 assessed as reduction in bacterial cell growth incubated for 24 hrs by ELISA; format: functional; conditions: CCARM 3519, 24 h; summary of the method: as §1
[11] = biological target: T1, Tyrosine-protein phosphatase non-receptor type 1 (Homo sapiens, UniProt P18031); experiment: Inhibition of human recombinant GST-tagged PTP1B expressed in Escherichia coli BL21 (DE3) using pNPP as substrate measured for 2 mins by colorimetric analysis
T1 sequence (P18031 whole entry): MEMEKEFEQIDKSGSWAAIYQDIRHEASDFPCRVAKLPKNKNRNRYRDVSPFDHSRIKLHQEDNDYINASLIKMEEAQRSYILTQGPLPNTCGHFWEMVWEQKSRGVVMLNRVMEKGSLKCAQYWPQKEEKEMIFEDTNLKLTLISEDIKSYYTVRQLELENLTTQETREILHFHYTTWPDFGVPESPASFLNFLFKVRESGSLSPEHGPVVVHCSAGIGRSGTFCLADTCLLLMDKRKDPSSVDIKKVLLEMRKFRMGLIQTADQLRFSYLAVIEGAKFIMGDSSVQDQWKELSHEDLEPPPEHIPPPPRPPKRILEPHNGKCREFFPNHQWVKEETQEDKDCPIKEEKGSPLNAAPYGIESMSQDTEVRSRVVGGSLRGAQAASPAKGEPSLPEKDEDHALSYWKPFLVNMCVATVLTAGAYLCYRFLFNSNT

[12] = system: Candida albicans; experiment: Antifungal activity against Candida albicans 7535 assessed as reduction in bacterial cell growth incubated for 24 hrs by ELISA; format: functional; conditions: Candida albicans, 7535, 24 h; summary of the method: as §2

| Compound | MIC [1] | MIC [2] | MIC [3] | MIC [4] | MIC [5] | MIC [6] | MIC [7] | MIC [8] | MIC [9] | MIC [10] | IC50 [11] | MIC [12] |
| --- | --- | --- | --- | --- | --- | --- | --- | --- | --- | --- | --- | --- |
| COc1c(N2CCNC(C)C2)c(F)cc2c(=O)c(C(=O)O)cn(C3CC3)c12 (stereo not drawn) [GATIFLOXACIN] | 0.25 µg/mL (≈ 0.666 µM) | 2 µg/mL (≈ 5.33 µM) | 4 µg/mL (≈ 10.7 µM) | 0.25 µg/mL (≈ 0.666 µM) | 2 µg/mL (≈ 5.33 µM) | 1 µg/mL (≈ 2.66 µM) | 2 µg/mL (≈ 5.33 µM) | 2 µg/mL (≈ 5.33 µM) | 8 µg/mL (≈ 21.3 µM) | 4 µg/mL (≈ 10.7 µM) | – | – |
| CCn1cc(C(=O)O)c(=O)c2cc(F)c(N3CCNCC3)cc21 [NORFLOXACIN] | – | – | – | – | – | – | 8 µg/mL (≈ 25.1 µM) | 4 µg/mL (≈ 12.5 µM) | > 64 µg/mL | > 64 µg/mL | – | – |
| O=C(O)C(Cc1c[nH]c2ccccc12)N1C(=O)/C(=C/c2ccc(OCc3ccc(Cl)cc3)cc2)SC1=S (stereo not drawn) | 2 µg/mL (≈ 3.64 µM) | 4 µg/mL (≈ 7.29 µM) | 4 µg/mL (≈ 7.29 µM) | 2 µg/mL (≈ 3.64 µM) | 4 µg/mL (≈ 7.29 µM) | > 64 µg/mL | 4 µg/mL (≈ 7.29 µM) | 4 µg/mL (≈ 7.29 µM) | 4 µg/mL (≈ 7.29 µM) | 4 µg/mL (≈ 7.29 µM) | 2440 nM | > 64 µg/mL |
| COc1ccccc1COc1ccc2cc(/C=C3\SC(=S)N(C(Cc4c[nH]c5ccccc45)C(=O)O)C3=O)ccc2c1 (stereo not drawn) | 8 µg/mL (≈ 13.5 µM) | – | – | 8 µg/mL (≈ 13.5 µM) | 16 µg/mL (≈ 26.9 µM) | > 64 µg/mL | 8 µg/mL (≈ 13.5 µM) | 8 µg/mL (≈ 13.5 µM) | 8 µg/mL (≈ 13.5 µM) | 8 µg/mL (≈ 13.5 µM) | 1530 nM | > 64 µg/mL |
| O=C(O)C(Cc1c[nH]c2ccccc12)N1C(=O)/C(=C/c2cccc(OCc3ccccc3)c2)SC1=S (stereo not drawn) | 4 µg/mL (≈ 7.77 µM) | 8 µg/mL (≈ 15.5 µM) | 8 µg/mL (≈ 15.5 µM) | 8 µg/mL (≈ 15.5 µM) | 8 µg/mL (≈ 15.5 µM) | > 64 µg/mL | 8 µg/mL (≈ 15.5 µM) | 8 µg/mL (≈ 15.5 µM) | 8 µg/mL (≈ 15.5 µM) | 8 µg/mL (≈ 15.5 µM) | 8230 nM | > 64 µg/mL |
| COc1cc(/C=C2\SC(=S)N(C(Cc3c[nH]c4ccccc34)C(=O)O)C2=O)ccc1OCc1ccc(Cl)cc1 (stereo not drawn) | 2 µg/mL (≈ 3.45 µM) | 4 µg/mL (≈ 6.91 µM) | 4 µg/mL (≈ 6.91 µM) | 4 µg/mL (≈ 6.91 µM) | 4 µg/mL (≈ 6.91 µM) | > 64 µg/mL | 4 µg/mL (≈ 6.91 µM) | 4 µg/mL (≈ 6.91 µM) | 4 µg/mL (≈ 6.91 µM) | 4 µg/mL (≈ 6.91 µM) | 4360 nM | > 64 µg/mL |
| O=C(O)C(Cc1c[nH]c2ccccc12)N1C(=O)/C(=C/c2ccc3cc(OCc4ccccc4Cl)ccc3c2)SC1=S (stereo not drawn) | 4 µg/mL (≈ 6.68 µM) | – | – | 2 µg/mL (≈ 3.34 µM) | 4 µg/mL (≈ 6.68 µM) | > 64 µg/mL | 2 µg/mL (≈ 3.34 µM) | 4 µg/mL (≈ 6.68 µM) | 4 µg/mL (≈ 6.68 µM) | 4 µg/mL (≈ 6.68 µM) | 800 nM | > 64 µg/mL |
| O=C(O)C(Cc1c[nH]c2ccccc12)N1C(=O)/C(=C/c2ccc3cc(OCc4cccc(Cl)c4)ccc3c2)SC1=S (stereo not drawn) | 4 µg/mL (≈ 6.68 µM) | – | – | 2 µg/mL (≈ 3.34 µM) | 2 µg/mL (≈ 3.34 µM) | > 64 µg/mL | 2 µg/mL (≈ 3.34 µM) | 4 µg/mL (≈ 6.68 µM) | 8 µg/mL (≈ 13.4 µM) | 8 µg/mL (≈ 13.4 µM) | 720 nM | > 64 µg/mL |
| COc1c(N2C[C@@H]3CCCN[C@@H]3C2)c(F)cc2c(=O)c(C(=O)O)cn(C3CC3)c12 [MOXIFLOXACIN] | 0.25 µg/mL (≈ 0.623 µM) | – | 2 µg/mL (≈ 4.98 µM) | 0.25 µg/mL (≈ 0.623 µM) | – | – | – | – | – | 4 µg/mL (≈ 9.96 µM) | – | 0.5 µg/mL (≈ 1.25 µM) |
| O=C(O)C(Cc1c[nH]c2ccccc12)N1C(=O)/C(=C/c2cccc(OCc3ccc(Cl)cc3Cl)c2)SC1=S (stereo not drawn) | 4 µg/mL (≈ 6.85 µM) | 4 µg/mL (≈ 6.85 µM) | 8 µg/mL (≈ 13.7 µM) | 4 µg/mL (≈ 6.85 µM) | 8 µg/mL (≈ 13.7 µM) | > 64 µg/mL | 8 µg/mL (≈ 13.7 µM) | 8 µg/mL (≈ 13.7 µM) | 4 µg/mL (≈ 6.85 µM) | 4 µg/mL (≈ 6.85 µM) | 1700 nM | > 64 µg/mL |
| O=C(O)CN1C(=O)/C(=C/c2ccc3cc(OCc4ccc(F)cc4)ccc3c2)SC1=S | 4 µg/mL (≈ 8.82 µM) | – | 4 µg/mL (≈ 8.82 µM) | – | > 64 µg/mL | > 64 µg/mL | 4 µg/mL (≈ 8.82 µM) | 2 µg/mL (≈ 4.41 µM) | 4 µg/mL (≈ 8.82 µM) | 4 µg/mL (≈ 8.82 µM) | – | > 64 µg/mL |
| O=C(O)C(Cc1c[nH]c2ccccc12)N1C(=O)/C(=C/c2cccc(OCc3ccc(Br)cc3)c2)SC1=S (stereo not drawn) | 2 µg/mL (≈ 3.37 µM) | 4 µg/mL (≈ 6.74 µM) | 4 µg/mL (≈ 6.74 µM) | 4 µg/mL (≈ 6.74 µM) | 8 µg/mL (≈ 13.5 µM) | > 64 µg/mL | 8 µg/mL (≈ 13.5 µM) | 8 µg/mL (≈ 13.5 µM) | 8 µg/mL (≈ 13.5 µM) | 4 µg/mL (≈ 6.74 µM) | 2700 nM | > 64 µg/mL |
| COc1cccc(COc2ccc3cc(/C=C4\SC(=S)N(C(Cc5c[nH]c6ccccc56)C(=O)O)C4=O)ccc3c2)c1 (stereo not drawn) | 8 µg/mL (≈ 13.5 µM) | – | – | 8 µg/mL (≈ 13.5 µM) | 16 µg/mL (≈ 26.9 µM) | > 64 µg/mL | 8 µg/mL (≈ 13.5 µM) | 16 µg/mL (≈ 26.9 µM) | 8 µg/mL (≈ 13.5 µM) | 16 µg/mL (≈ 26.9 µM) | 1670 nM | > 64 µg/mL |
| OC(Cn1cncn1)(Cn1cncn1)c1ccc(F)cc1F [FLUCONAZOLE] | – | – | – | – | – | – | – | – | – | – | – | 1 µg/mL (≈ 3.27 µM) |
| O=C(O)C(Cc1c[nH]c2ccccc12)N1C(=O)/C(=C/c2ccc3cc(OCc4ccccc4)ccc3c2)SC1=S (stereo not drawn) | 8 µg/mL (≈ 14.2 µM) | – | – | 8 µg/mL (≈ 14.2 µM) | 8 µg/mL (≈ 14.2 µM) | > 64 µg/mL | 8 µg/mL (≈ 14.2 µM) | 8 µg/mL (≈ 14.2 µM) | 4 µg/mL (≈ 7.08 µM) | 8 µg/mL (≈ 14.2 µM) | 820 nM | > 64 µg/mL |
| Cc1onc(-c2ccccc2)c1C(=O)N[C@@H]1C(=O)N2[C@@H]1SC(C)(C)[C@@H]2C(=O)O [OXACILLIN] | – | – | – | – | – | – | > 64 µg/mL | > 64 µg/mL | 1 µg/mL (≈ 2.49 µM) | 1 µg/mL (≈ 2.49 µM) | – | – |
| COc1ccc(COc2ccc3cc(/C=C4\SC(=S)N(C(Cc5c[nH]c6ccccc56)C(=O)O)C4=O)ccc3c2)cc1 (stereo not drawn) | 8 µg/mL (≈ 13.5 µM) | – | – | 8 µg/mL (≈ 13.5 µM) | 16 µg/mL (≈ 26.9 µM) | > 64 µg/mL | 8 µg/mL (≈ 13.5 µM) | 8 µg/mL (≈ 13.5 µM) | 8 µg/mL (≈ 13.5 µM) | 8 µg/mL (≈ 13.5 µM) | 1450 nM | > 64 µg/mL |

Source: ChEMBL document CHEMBL4346701, “Synthesis and biological evaluation of tryptophan-derived rhodanine derivatives as PTP1B inhibitors and anti-bacterial agents” (Eur J Med Chem, 2019)
